Active and inactive are the calls of the source. The rule behind the calls is not given here.
Tests used:
[1] = molecular target: T1, Pituitary adenylate cyclase-activating polypeptide type I receptor (Homo sapiens, UniProt P41586); experiment: Agonist activity at human recombinant PAC1 receptor expressed in CHO cells assessed as PACAP38-induced calcium mobilization at 1 uM by FLIPR assay relative to PACAP38; format: functional, cell-based
Target sequence in this assay (P41586 21-468 limits assumed): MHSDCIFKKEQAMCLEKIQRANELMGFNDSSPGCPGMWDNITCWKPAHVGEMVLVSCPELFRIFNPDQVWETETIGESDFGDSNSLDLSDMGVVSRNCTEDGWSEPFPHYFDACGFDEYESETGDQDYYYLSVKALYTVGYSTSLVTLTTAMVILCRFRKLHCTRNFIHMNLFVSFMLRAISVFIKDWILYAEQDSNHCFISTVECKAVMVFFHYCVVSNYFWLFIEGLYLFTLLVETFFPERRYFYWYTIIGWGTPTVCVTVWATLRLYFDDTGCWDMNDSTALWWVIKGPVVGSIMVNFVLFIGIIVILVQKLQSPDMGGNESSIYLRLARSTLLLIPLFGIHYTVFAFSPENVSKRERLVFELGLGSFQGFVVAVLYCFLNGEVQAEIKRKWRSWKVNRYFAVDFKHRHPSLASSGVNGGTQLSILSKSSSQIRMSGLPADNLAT

[2] = molecular target: T1, Pituitary adenylate cyclase-activating polypeptide type I receptor; experiment: Displacement of [125I]Ac-PACAP27 from human recombinant PAC1 receptor expressed in CHO cells by gamma- counter; format: cell-based
Target sequence in this assay (P41586 whole entry): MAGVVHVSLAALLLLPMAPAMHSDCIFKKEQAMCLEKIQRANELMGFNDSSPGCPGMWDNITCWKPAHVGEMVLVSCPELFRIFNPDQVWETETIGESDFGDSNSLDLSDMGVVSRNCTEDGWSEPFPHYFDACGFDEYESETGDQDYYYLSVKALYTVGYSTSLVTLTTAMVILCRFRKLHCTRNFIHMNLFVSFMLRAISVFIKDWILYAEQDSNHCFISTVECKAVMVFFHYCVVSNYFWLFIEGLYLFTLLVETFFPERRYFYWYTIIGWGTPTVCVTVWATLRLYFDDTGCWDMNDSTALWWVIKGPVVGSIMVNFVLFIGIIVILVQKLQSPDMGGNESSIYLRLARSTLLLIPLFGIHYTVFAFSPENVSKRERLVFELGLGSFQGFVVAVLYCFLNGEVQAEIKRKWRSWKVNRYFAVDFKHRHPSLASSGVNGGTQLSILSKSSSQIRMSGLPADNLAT

[3] = molecular target: T1, Pituitary adenylate cyclase-activating polypeptide type I receptor; experiment: Antagonist activity at human recombinant PAC1 receptor expressed in CHO cells assessed as reduction in PACAP38-induced calcium mobilization at 10 uM by FLIPR assay; format: functional, cell-based
Procedure, shortened: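 Fluo-4-loaded CHO cells stably expressing human PAC1 were exposed for 15 min to 10^-5 M peptide before reading. They were then challenged with 10^-6 M PACAP38, and the reduction in fluorescence calcium response was recorded (ex 480/em 525 nm, 150 s).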
Target sequence in this assay (P41586 21-468 limits assumed): as the sequence (P41586 21-468 limits assumed) above

[4] = molecular target: T1, Pituitary adenylate cyclase-activating polypeptide type I receptor; experiment: Agonist activity at human recombinant PAC1 receptor expressed in CHO cells assessed as PACAP38-induced calcium mobilization at 1 uM by FLIPR assay; format: functional, cell-based
Target sequence in this assay (P41586 whole entry): as the sequence (P41586 whole entry) above

[5] = molecular target: T1, Pituitary adenylate cyclase-activating polypeptide type I receptor; experiment: Antagonist activity at human recombinant PAC1 receptor expressed in CHO cells assessed as reduction in PACAP38-induced calcium mobilization by FLIPR assay; format: functional, cell-based; settings: read-out: pA2 (converted)
Procedure, shortened: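 PAC1-CHO cells were loaded with fluo-4 and preincubated 15 min with antagonist at 0.1, 1 or 10 µM. PACAP38 concentration-response curves for calcium mobilization were then recorded. pA2 was estimated by Schild plot from concentration ratios; 4-10 independent assays in duplicate.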
Target sequence in this assay (P41586 whole entry): as above

Emax [1]	IC50 [2] [µM]	Activity [3]	EC50 [4]	Kb [5] [µM]	SMILES
inactive	0.308	inactive	Not Active		CC[C@H](C)[C@H](NC(=O)CN(C)C(=O)[C@H](CC(=O)O)NC(=O)[C@H](CO)NC(=O)[C@@H](N)Cc1cnc[nH]1)C(=O)N[C@@H](Cc1ccccc1)C(=O)N[C@H](C(=O)N[C@@H](CC(=O)O)C(=O)N[C@@H](CO)C(=O)N[C@@H](Cc1ccc(O)cc1)C(=O)N[C@@H](CO)C(=O)N[C@@H](CCCNC(=N)N)C(=O)N[C@@H](Cc1ccc(O)cc1)C(=O)N[C@@H](CCCNC(=N)N)C(=O)N[C@@H](CCCCN)C(=O)N[C@@H](CCC(N)=O)C(=O)N[C@@H](CCSC)C(=O)N[C@@H](C)C(=O)N[C@H](C(=O)N[C@@H](CCCCN)C(=O)N[C@@H](CCCCN)C(=O)N[C@@H](Cc1ccc(O)cc1)C(=O)N[C@@H](CC(C)C)C(=O)N[C@@H](C)C(=O)N[C@@H](C)C(=O)N[C@H](C(=O)N[C@@H](CC(C)C)C(N)=O)C(C)C)C(C)C)[C@@H](C)O
inactive	0.158		Not Active	0.0525	CC[C@H](C)[C@@H](C(=O)N[C@@H](Cc1ccccc1)C(=O)N[C@H](C(=O)N[C@@H](CC(=O)O)C(=O)N[C@@H](CO)C(=O)N[C@@H](Cc1ccc(O)cc1)C(=O)N[C@@H](CO)C(=O)N[C@@H](CCCNC(=N)N)C(=O)N[C@@H](Cc1ccc(O)cc1)C(=O)N[C@@H](CCCNC(=N)N)C(=O)N[C@@H](CCCCN)C(=O)N[C@@H](CCC(N)=O)C(=O)N[C@@H](CCSC)C(=O)N[C@@H](C)C(=O)N[C@H](C(=O)N[C@@H](CCCCN)C(=O)N[C@@H](CCCCN)C(=O)N[C@@H](Cc1ccc(O)cc1)C(=O)N[C@@H](CC(C)C)C(=O)N[C@@H](C)C(=O)N[C@@H](C)C(=O)N[C@H](C(=O)N[C@@H](CC(C)C)C(=O)NCC(=O)N[C@@H](CCCCN)C(=O)N[C@@H](CCCNC(=N)N)C(=O)N[C@@H](Cc1ccc(O)cc1)C(=O)N[C@@H](CCCCN)C(=O)N[C@@H](CCC(N)=O)C(=O)N[C@@H](CCCNC(=N)N)C(=O)N[C@H](C(=O)N[C@@H](CCCCN)C(=O)N[C@@H](CC(N)=O)C(=O)N[C@@H](CCCCN)C(N)=O)C(C)C)C(C)C)C(C)C)[C@@H](C)O)N(C)C(=O)CNC(=O)[C@H](CC(=O)O)NC(=O)[C@H](CO)NC(=O)[C@@H](N)Cc1cnc[nH]1
inactive	0.0567		Not Active	0.011	CSCC[C@H](NC(=O)[C@H](CCC(N)=O)NC(=O)[C@H](CCCCN)NC(=O)[C@H](CCCNC(=N)N)NC(=O)[C@H](Cc1ccc(O)cc1)NC(=O)[C@H](CCCNC(=N)N)NC(=O)[C@H](CO)NC(=O)[C@H](Cc1ccc(O)cc1)NC(=O)[C@H](CO)NC(=O)[C@H](CC(=O)O)NC(=O)[C@@H](NC(=O)[C@@H](N)Cc1ccccc1)[C@@H](C)O)C(=O)N[C@@H](C)C(=O)N[C@H](C(=O)N[C@@H](CCCCN)C(=O)N[C@@H](CCCCN)C(=O)N[C@@H](Cc1ccc(O)cc1)C(=O)N[C@@H](CC(C)C)C(=O)N[C@@H](C)C(=O)N[C@@H](C)C(=O)N[C@H](C(=O)N[C@@H](CC(C)C)C(=O)NCC(=O)N[C@@H](CCCCN)C(=O)N[C@@H](CCCNC(=N)N)C(=O)N[C@@H](Cc1ccc(O)cc1)C(=O)N[C@@H](CCCCN)C(=O)N[C@@H](CCC(N)=O)C(=O)N[C@@H](CCCNC(=N)N)C(=O)N[C@H](C(=O)N[C@@H](CCCCN)C(=O)N[C@@H](CC(N)=O)C(=O)N[C@@H](CCCCN)C(N)=O)C(C)C)C(C)C)C(C)C

Source: ChEMBL document CHEMBL1138520, “Molecular and conformational determinants of pituitary adenylate cyclase-activating polypeptide (PACAP) for activation of the PAC1 receptor” (J Med Chem, 2009)
